Experimental data: paper PMC5490379 (Molecular pharmaceutics, 2017)
Blank lines part the entries; values can stand above or below the molecule they belong to.

Assays:
σ2 receptor = molecular target: T1, σ2 receptor (Rattus norvegicus, UniProt Q5U3Y7); assay: In vitro σ2 binding assay; conditions: for Ki σ2: rat liver membrane homogenates, 3 nM [^3H]DTG, 1 μM dextrallorphan; for fold reduction in σ2 affinity: compared with 3a
T1 sequence (Q5U3Y7 1-176): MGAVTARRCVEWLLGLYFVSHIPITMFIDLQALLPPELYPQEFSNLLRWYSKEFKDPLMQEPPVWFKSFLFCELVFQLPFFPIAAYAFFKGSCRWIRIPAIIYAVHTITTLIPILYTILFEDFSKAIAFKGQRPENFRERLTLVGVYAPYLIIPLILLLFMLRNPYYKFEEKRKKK
Procedure, shortened: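 Rat liver membrane homogenate (150–200 µg protein) incubated with 3 nM [3H]DTG (39.4 Ci/mmol) plus 1 µM dextrallorphan to mask σ1 sites, with test compound from 10-4 to 10-12 M. Conditions as for σ1: 50 mM Tris-HCl pH 8.0, 25 °C, 120 min, then filtration. […] IC50 by curve fitting, converted to Ki by Cheng-Prusoff.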

σ1 receptor [1] = molecular target: σ1 receptor (Cavia porcellus, UniProt Q60492); assay: In vitro σ1 binding assay; design: species or system guinea pig; conditions: for Ki σ1: guinea pig brain membrane homogenates; for fold reduction in σ1 affinity: compared with 3a
σ1 receptor (Cavia porcellus, UniProt Q60492), sequence (Q60492 whole entry): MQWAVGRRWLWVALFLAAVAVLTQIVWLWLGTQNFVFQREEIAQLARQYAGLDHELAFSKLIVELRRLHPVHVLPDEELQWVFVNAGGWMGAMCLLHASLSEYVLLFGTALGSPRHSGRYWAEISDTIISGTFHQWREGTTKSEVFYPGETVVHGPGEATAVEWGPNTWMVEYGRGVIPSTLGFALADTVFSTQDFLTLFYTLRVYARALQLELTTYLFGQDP
Procedure, shortened: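 Guinea pig brain membrane homogenate (300–500 µg protein) incubated with 3 nM [3H]-(+)-pentazocine (51.7 Ci/mmol) and test compound (10-4 to 10-12 M) in 50 mM Tris-HCl pH 8.0, 25 °C, 120 min. Stopped with ice-cold 10 mM Tris-HCl pH 8.0, filtered on PEI-soaked glass fibre filters, washed twice. […] IC50 by iterative curve fitting; Ki by Cheng-Prusoff. Protein by Lowry.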

[2] = Mouse liver microsomal assay; assay type: in vitro ADME; conditions: liver microsomes
Procedure, shortened: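 Mouse liver microsomes (20 mg/mL stock) diluted in 0.1 M phosphate buffer containing 3.3 mM MgCl2. Test compound added from a 100 µM stock, with verapamil as positive control. Intact test compound quantified over time by LC-MS/MS, and metabolic degradation half-life derived from its disappearance.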

σ1 receptor [3] = conditions: ref [10]; cited from earlier work
PC-3 prostate tumors = conditions: mice bearing PC-3 prostate tumors; ref [30]; cited from earlier work

SMILES: O=C(NCCN1CCCCC1)c1cc(Br)ccc1O [Compound 2, 5-Bromo-2-hydroxy-N-{2-(piperidin-1-yl)ethyl}benzamide]
Ki σ2 (σ2 receptor): devoid of σ receptor binding affinity | Ki σ1 (σ1 receptor [1]; 3 nM [^3H]-(+)-pentazocine): devoid of σ receptor binding affinity

SMILES: O=C(NCCN1CCCCC1)c1ccc(I)cc1 [Compound 4-IPAB]
σ1 affinity (σ1 receptor [3]): nanomolar

SMILES: COc1ccc(C(=O)NCCN2CCCCC2)cc1I [PIMBA]
σ1 affinity (σ1 receptor [3]): nanomolar

SMILES: [11CH3]Oc1cccc2c1CCCC2CCCN1CCN(C2CCCCC2)CC1 (stereo not shown) [[^11C]PB28]
tumor uptake (PC-3 prostate tumors): poor tumor uptake

The next lines start with the values.

half-life at 1 μM [2]: 5.94 min | Ki (σ1 receptor [1]; Ki σ1, guinea pig brain membrane homogenates, 3 nM [^3H]-(+)-pentazocine): 6.3 nM
SMILES: O=C(NCCN1CCCCC1)c1cc(Br)ccc1OCCF [Compound 3a, 5-Bromo-2-(2-fluoroethoxy)-N-{2-(piperidin-1-yl)ethyl}benzamide]

fold reduction in σ2 affinity (σ2 receptor): 9 fold | fold reduction in σ1 affinity (σ1 receptor [1]): 9 fold
SMILES: O=C(NCCN1CCCCC1)c1cc(Br)ccc1OCCCF [Compound 3b, 5-Bromo-2-(3-fluoropropoxy)-N-{2-(piperidin-1-yl)ethyl}benzamide]

Ki σ2 (σ2 receptor): devoid of σ receptor binding affinity | Ki σ1 (σ1 receptor [1]; 3 nM [^3H]-(+)-pentazocine): devoid of σ receptor binding affinity
SMILES: O=C(NCCN1CCCCC1)c1ccc(O)c(Br)c1 [Compound 6, 3-Bromo-4-hydroxy-N-{2-(piperidin-1-yl)ethyl}benzamide]

fold reduction in σ2 affinity (σ2 receptor): 4 fold | fold reduction in σ1 affinity (σ1 receptor [1]): 6 fold
SMILES: O=C(NCCN1CCCCC1)c1ccc(OCCF)c(Br)c1 [Compound 7a, 3-Bromo-4-(2-fluoroethoxy)-N-{2-(piperidin-1-yl)-ethyl}benzamide]
